Experimental data taken from ChEMBL document CHEMBL2375268, “Design, synthesis and antiproliferative properties of some new 5-substituted-2-iminobenzimidazole derivatives” (Eur J Med Chem, 2013).

How the values were obtained:
[1] = Antiproliferative activity against human LEP-3 cells after 24 hrs by MTS assay; format: cell-based; settings: LEP-3, 24 h
How it was run: (§1)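 Compounds taken up in DMSO at 0.5 mg/ml stock, then diluted 1:10, 1:100, 1:1000 and 1:10 000. Cells exposed 24 h; cells in unmodified medium served as control. MTS added, 4 h at 37 °C in 5% CO2/95% air, absorbance read at 490 nm. Viability given as % of untreated control per concentration, mean of three independent assays. IC50 (cancer lines) or EC50 (Lep-3) derived from plotted curves.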

[2] = tested on: HepG2; experiment: Antiproliferative activity against human HepG2 cells after 24 hrs by MTS assay; format: functional, cell-based; settings: HepG2, 24 h; how it was run: as §1
[3] = tested on: HT-29; experiment: Antiproliferative activity against human HT-29 cells after 24 hrs by MTS assay; format: functional, cell-based; settings: HT-29, 24 h; how it was run: as §1
[4] = tested on: MDA-MB-231; experiment: Antiproliferative activity against human MDA-MB-231 cells after 24 hrs by MTS assay; format: functional, cell-based; settings: MDA-MB-231, 24 h; how it was run: as §1
[5] = tested on: HeLa; experiment: Antiproliferative activity against human HeLa cells after 24 hrs by MTS assay; format: functional, cell-based; how it was run: as §1

Row | SMILES | EC50 [1] | EC50 [2] | IC50 [3] | EC50 [4] | EC50 [3] | EC50 [5] | IC50 [4] | IC50 [2] | IC50 [5]
1 | CCOC(=O)Cn1c(=N)n(CC(=O)OCC)c2cc(C(=O)c3ccccc3)ccc21 | 73 nM | 70.1 nM | 0.64 nM | 0.28 nM | – | – | – | – | –
2 | N#CCCCCn1c(=N)n(CCCCC#N)c2cc(C(=O)c3ccccc3)ccc21 | 68 nM | 94.1 nM | – | 119 nM | 46.7 nM | 0.015 nM | – | – | –
3 | N=c1n(CC(=O)N/N=C/c2ccc3c(c2)OCO3)c2ccc(C(=O)c3ccccc3)cc2n1CC(=O)N/N=C/c1ccc2c(c1)OCO2 | 0.21 nM | 10.2 nM | 2.83 nM | – | – | 0.25 nM | 6.2 nM | – | –
4 | N=c1n(CC(=O)N/N=C/c2ccc(F)cc2)c2ccc([N+](=O)[O-])cc2n1CC(=O)N/N=C/c1ccc(F)cc1 | 12.2 nM | – | – | 17 nM | 24.5 nM | – | – | 7.27 nM | 117 nM
5 | CCCCn1c(=N)n(CCCC)c2cc([N+](=O)[O-])ccc21 | 114 nM | 142 nM | – | 86 nM | 177 nM | 158 nM | – | – | –
